The values that follow come from ChEMBL document CHEMBL2146436, “Synthesis and pharmacological investigation of azaphthalazinone human histamine H(1) receptor antagonists” (Bioorg Med Chem, 2012).

For series [1], the target named is T1, Histamine H1 receptor (Homo sapiens, UniProt P35367). The series is described as follows: Antagonist activity at human H1 receptor expressed in CHO cells assessed as inhibition of calcium mobilization by FLIPR assay. It is filed as functional, cell-based. Summed up: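 Intact CHO cells expressing recombinant human H1 receptor were loaded with Fluo-4AM. Inhibition of agonist-induced calcium mobilisation was read in a plate-based FLIPR instrument and expressed as pKi, with the number of determinations given.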
T1 sequence (P35367 whole entry): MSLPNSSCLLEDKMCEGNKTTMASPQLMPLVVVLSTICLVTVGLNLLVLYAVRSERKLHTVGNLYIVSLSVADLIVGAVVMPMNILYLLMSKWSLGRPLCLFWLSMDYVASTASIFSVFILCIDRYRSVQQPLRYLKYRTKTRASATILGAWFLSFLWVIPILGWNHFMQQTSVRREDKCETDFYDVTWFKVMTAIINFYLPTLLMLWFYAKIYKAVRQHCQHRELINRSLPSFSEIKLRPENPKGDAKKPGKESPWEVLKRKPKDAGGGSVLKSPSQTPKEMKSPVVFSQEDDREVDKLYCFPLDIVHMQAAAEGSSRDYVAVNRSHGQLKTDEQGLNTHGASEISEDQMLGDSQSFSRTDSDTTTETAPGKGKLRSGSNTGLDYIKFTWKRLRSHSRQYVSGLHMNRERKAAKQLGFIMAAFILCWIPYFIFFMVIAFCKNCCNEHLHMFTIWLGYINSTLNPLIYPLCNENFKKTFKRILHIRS
A general note: A change in cytosolic calcium serves as a functional read-out for many receptors and channels.

The next series has as its target Histamine H3 receptor (Homo sapiens, UniProt Q9Y5N1). The series can be described thus: Antagonist activity at human H3 receptor expressed in CHO cells assessed as inhibition of histamine-induced GTPgamma[S] binding by scintillation proximity assay. Type of series: functional, cell-based. For orientation: GTPγS is a poorly hydrolysed GTP analogue; its binding reports G protein activation.

Series [2] in a line: Lipophilicity, log D of compound at pH 7.4. Type of series: physicochemical. Particulars: buffer.
Series [3] deals with T1, Histamine H1 receptor. The series can be described thus: Antagonist activity against human CHO cells H1 receptor at 100 nM after 30 mins by FLIPR assay. It is filed as functional, cell-based. The conditions noted are these: read-out: pA2 (converted). Summed up: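 Modified lower-throughput FLIPR assay in CHO cells expressing recombinant human H1. Histamine concentration–response curves were run without antagonist and with a single 100 nM antagonist concentration after 30 min incubation. EC50 values came from a four-parameter logistic fit. pA2 = log(DR−1) − log[B], where DR is the ratio of the EC50 with antagonist to the control EC50. Values are mean ± SEM, with SD given when n<3.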

For series [4], the target named is T2, Alpha-1A adrenergic receptor (Homo sapiens, UniProt P35348).
T2 sequence (P35348 whole entry): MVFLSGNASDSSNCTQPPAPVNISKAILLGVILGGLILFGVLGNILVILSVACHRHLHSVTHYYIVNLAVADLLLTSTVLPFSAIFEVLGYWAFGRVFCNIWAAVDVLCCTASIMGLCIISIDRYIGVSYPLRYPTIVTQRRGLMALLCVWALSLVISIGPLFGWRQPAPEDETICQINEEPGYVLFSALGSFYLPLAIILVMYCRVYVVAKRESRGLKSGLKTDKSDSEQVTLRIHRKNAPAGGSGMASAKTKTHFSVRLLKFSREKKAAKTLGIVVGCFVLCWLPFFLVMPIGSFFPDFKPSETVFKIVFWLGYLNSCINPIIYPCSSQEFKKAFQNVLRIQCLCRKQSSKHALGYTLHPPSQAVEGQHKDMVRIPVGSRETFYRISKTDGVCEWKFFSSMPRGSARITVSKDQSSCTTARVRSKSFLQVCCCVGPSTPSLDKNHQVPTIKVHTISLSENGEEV
The series can be described thus: Antagonist activity at human adrenergic alpha1A receptor expressed in rat fibroblasts by plate-based calcium imaging. It is filed as functional.

Series [5] concerns the target T3, Alpha-1B adrenergic receptor (Homo sapiens, UniProt P35368).
T3 sequence (P35368 whole entry): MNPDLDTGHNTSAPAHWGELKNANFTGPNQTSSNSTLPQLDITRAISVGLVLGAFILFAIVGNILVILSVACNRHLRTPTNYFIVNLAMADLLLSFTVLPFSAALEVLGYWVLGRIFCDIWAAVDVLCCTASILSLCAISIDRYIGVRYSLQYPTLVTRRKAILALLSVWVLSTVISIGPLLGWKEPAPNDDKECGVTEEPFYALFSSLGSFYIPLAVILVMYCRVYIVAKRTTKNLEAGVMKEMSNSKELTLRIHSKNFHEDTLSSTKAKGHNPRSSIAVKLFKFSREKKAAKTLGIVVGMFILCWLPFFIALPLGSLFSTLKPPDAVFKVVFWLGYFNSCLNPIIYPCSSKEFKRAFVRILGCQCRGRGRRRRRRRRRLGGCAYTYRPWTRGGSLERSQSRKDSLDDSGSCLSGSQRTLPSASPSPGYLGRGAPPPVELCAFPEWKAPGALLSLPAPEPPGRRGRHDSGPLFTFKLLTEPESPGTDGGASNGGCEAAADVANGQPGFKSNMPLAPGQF
The series can be described thus: Antagonist activity at human adrenergic alpha1B receptor expressed in rat fibroblasts by plate-based calcium imaging. Type of series: functional. Summed up:
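Plate-based calcium imaging in intact Rat1 fibroblast cells expressing the α1B adrenoceptor. Antagonist affinity is expressed as pKi, with the number of determinations given.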

For series [6], the system named is CHO. The series can be described thus: Selectivity ratio of pKi for human H3 receptor expressed in CHO cells to pKi for human adrenergic alpha1B receptor expressed in rat fibroblast. It is filed as cell-based. Summed up: (§1)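 Ratio of two pKi values. The H3 pKi comes from membranes of CHO cells transfected with cloned human H3, read as reduction of histamine-stimulated GTPγS binding by scintillation proximity detection. The α1A or α1B pKi comes from intact Rat1 fibroblast cells expressing that receptor, read by plate-based calcium imaging.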

Series [7] deals with Voltage-gated inwardly rectifying potassium channel KCNH2 (Homo sapiens, UniProt Q12809). The series is described as follows: Displacement of [3H]dofetilide from human ERG.
Voltage-gated inwardly rectifying potassium channel KCNH2, sequence (Q12809 whole entry): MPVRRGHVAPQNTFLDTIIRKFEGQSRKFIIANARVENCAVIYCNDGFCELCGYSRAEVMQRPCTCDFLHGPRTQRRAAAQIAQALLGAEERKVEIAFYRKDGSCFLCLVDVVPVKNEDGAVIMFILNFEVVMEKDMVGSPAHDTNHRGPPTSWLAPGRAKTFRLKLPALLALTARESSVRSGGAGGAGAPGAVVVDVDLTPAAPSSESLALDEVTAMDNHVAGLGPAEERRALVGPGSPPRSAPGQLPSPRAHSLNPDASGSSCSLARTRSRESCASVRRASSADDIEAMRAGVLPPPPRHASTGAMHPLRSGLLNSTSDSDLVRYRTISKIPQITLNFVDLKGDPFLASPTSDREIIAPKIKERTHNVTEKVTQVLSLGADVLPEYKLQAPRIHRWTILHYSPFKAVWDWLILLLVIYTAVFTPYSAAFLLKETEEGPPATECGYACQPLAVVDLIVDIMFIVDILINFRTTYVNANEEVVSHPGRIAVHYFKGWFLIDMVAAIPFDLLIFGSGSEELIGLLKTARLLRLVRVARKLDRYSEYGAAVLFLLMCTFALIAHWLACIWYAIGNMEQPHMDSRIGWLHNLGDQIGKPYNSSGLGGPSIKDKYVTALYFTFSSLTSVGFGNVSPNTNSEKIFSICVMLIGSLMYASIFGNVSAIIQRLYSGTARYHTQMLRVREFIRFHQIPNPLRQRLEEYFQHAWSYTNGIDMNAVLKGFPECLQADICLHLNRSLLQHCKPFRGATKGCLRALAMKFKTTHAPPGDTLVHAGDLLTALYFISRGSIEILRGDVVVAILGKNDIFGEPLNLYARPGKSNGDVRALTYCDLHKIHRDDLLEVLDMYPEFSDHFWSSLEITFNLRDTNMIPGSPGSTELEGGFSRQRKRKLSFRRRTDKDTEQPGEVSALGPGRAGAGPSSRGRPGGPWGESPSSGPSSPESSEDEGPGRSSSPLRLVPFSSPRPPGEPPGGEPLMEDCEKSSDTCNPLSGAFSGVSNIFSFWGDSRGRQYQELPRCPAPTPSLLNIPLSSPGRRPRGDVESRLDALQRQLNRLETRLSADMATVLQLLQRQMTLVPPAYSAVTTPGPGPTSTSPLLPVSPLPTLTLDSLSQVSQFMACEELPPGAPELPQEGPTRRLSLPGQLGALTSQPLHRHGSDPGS
The test system of series [8] is CHO. The series is described as follows: Selectivity ratio of pKi for human H3 receptor expressed in CHO cells to pKi for human H1 receptor expressed in CHO cells. Type of series: cell-based. Summed up: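 Ratio of two pKi values. The H3 pKi comes from membranes of CHO cells transfected with cloned human H3 receptor, read as reduction of histamine-stimulated GTPγS binding by scintillation proximity detection. The H1 pKi comes from intact CHO cells expressing recombinant human H1, read as inhibition of agonist-induced calcium mobilisation (Fluo-4AM dye, FLIPR plate-based imaging).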

Series [9] concerns CHO. The series can be described thus: Selectivity ratio of pKi for human H3 receptor expressed in CHO cells to pKi for human adrenergic alpha1A receptor expressed in rat fibroblast. Type of series: cell-based. Summed up: as §1

Molecules are shown by their SMILES.

Histamine H3 receptor, sequence (Q9Y5N1 whole entry): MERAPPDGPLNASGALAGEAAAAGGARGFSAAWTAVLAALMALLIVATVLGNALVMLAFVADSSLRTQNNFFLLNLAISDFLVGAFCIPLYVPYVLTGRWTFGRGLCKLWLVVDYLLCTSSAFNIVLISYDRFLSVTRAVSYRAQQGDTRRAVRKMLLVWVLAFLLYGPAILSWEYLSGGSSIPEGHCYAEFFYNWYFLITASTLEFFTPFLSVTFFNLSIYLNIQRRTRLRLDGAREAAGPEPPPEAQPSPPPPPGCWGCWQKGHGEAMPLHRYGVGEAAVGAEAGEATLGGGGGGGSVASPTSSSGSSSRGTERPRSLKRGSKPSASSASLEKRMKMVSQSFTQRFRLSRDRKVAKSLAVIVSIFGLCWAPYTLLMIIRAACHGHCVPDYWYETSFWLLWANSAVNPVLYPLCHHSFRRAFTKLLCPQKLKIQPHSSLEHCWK

What is called Ki is the equilibrium dissociation constant of an inhibitor or competing ligand from its target. As usually defined, the logD is lipophilicity at a set pH, counting ionised and neutral species. `CCCCN1CCC[C@@H]1Cn1nc(Cc2ccc(Cl)cc2)c2ccccc2c1=O`: the Ki at Histamine H1 receptor [1] is 0.912 nM; on Histamine H3 receptor, 437 nM. The molecule further yielded a logD in series [2] of 3.1. Also, the Kb at Histamine H1 receptor [3] is 0.0398 nM.

In the case of `CN1CCCC(n2nc(Cc3ccc(Cl)cc3)c3ccccc3c2=O)CC1` (centres undefined) [AZELASTINE], the Ki at Histamine H3 receptor is 148 nM. In addition, the logD in [2] worked out at 2.3.

Regarding `COCCN1CCC[C@@H]1Cn1nc(Cc2ccc(Cl)cc2)c2ccccc2c1=O`, the Ki on Histamine H1 receptor [1] was 0.513 nM; at Histamine H3 receptor, 398 nM; in series [4], 20 nM; in series [5] it was 12.6 nM. Further, in series [2], the logD came out at 3.3.

Regarding `CCCCN1CCC[C@@H]1Cn1nc(Cc2ccc(Cl)cc2)c2ncccc2c1=O`, the Ki on Histamine H1 receptor [1] was 0.631 nM; on Histamine H3 receptor, 631 nM; in series [4], 50.1 nM; in [5] it was 20 nM. The same molecule displayed a logD in series [2] of 3.4.

As for `CCCCN1CCC[C@@H]1Cn1nc(Cc2ccc(Cl)cc2)c2cccnc2c1=O`, the Ki at Histamine H1 receptor [1] is 0.631 nM; on Histamine H3 receptor, 631 nM; in [4], 100 nM; in series [5] it was 100 nM. The same molecule returned a logD in series [2] of 2.8. For the same molecule, at Histamine H1 receptor [3], the Kb is 0.316 nM.

For `COCCN1CCC[C@@H]1Cn1nc(Cc2ccc(Cl)cc2)c2cnccc2c1=O`, the Ki at Histamine H1 receptor [1] was 0.251 nM; in [5] it was 10 nM. The molecule further came in with a logD in series [2] of 2.7. Further, at Histamine H1 receptor [3], the Kb was 0.251 nM.

A word on the IC50: it is the concentration that inhibits the measured activity by half. Lower therefore signals greater potency in that assay. For the molecule `CCCCN1CCC[C@@H]1Cn1nc(Cc2ccc(Cl)cc2)c2cnccc2c1=O`, the Ratio pKi worked out at 10 in the series on CHO [6], 2.7 with CHO [8] and 10 in the series with CHO [9]. For the same molecule, the Ki was 0.398 nM on Histamine H1 receptor [1], 631 nM at Histamine H3 receptor, 6.31 nM in series [4] and 7.94 nM in series [5]. Moreover, in [7], the IC50 was 50.1 nM. Moreover, the logD in series [2] was found to be 3.2. Besides, on Histamine H1 receptor [3], the Kb is 0.1 nM.

As for `CN1CCC[C@@H]1Cn1nc(Cc2ccc(Cl)cc2)c2ccccc2c1=O`, the Ki was 0.162 nM at Histamine H1 receptor [1], 437 nM on Histamine H3 receptor, 31.6 nM in series [4] and 10 nM in series [5]. The molecule also yielded a logD in series [2] of 3. On Histamine H1 receptor [3], the Kb was 0.1 nM.

As to `CN1CCC[C@@H]1Cn1nc(Cc2ccc(Cl)cc2)c2cnccc2c1=O`, the Ki at Histamine H1 receptor [1] is 0.347 nM; at Histamine H3 receptor, 398 nM; in [4] it was 12.6 nM. In series [2], this molecule registered a logD of 1.9. In addition, the Kb at Histamine H1 receptor [3] was 0.316 nM.

Take `CN1CCC[C@@H]1Cn1nc(Cc2ccc(Cl)cc2)c2ncccc2c1=O`: the Ki on Histamine H1 receptor [1] was 0.316 nM; at Histamine H3 receptor, 316 nM; in series [4] it was 200 nM; in [5], 50.1 nM. For the same molecule, the pH-dependent lipophilicity (logD) in series [2] was 2.7. On Histamine H1 receptor [3], the Kb is 0.316 nM.

For `CN1CCC[C@@H]1Cn1nc(Cc2ccc(Cl)cc2)c2cccnc2c1=O`, the Ki at Histamine H1 receptor [1] was 0.355 nM; in series [4] it was 631 nM; in series [5], 158 nM. The same molecule came in with a logD in series [2] of 1.7. Besides, on Histamine H1 receptor [3], the Kb was 0.501 nM.

Regarding `CN1CCC[C@@H]1Cn1nc(Cc2ccc(Cl)cc2)c2nccnc2c1=O`, the Ki at Histamine H1 receptor [1] is 1.29 nM; at Histamine H3 receptor it was 631 nM; in series [4] it was 398 nM; in series [5], 251 nM. Also, the logD in series [2] stood at 1.7. For the same molecule, at Histamine H1 receptor [3], the Kb was 3.98 nM.

For `O=c1c2ccncc2c(Cc2ccc(Cl)cc2)nn1C[C@H]1CCCN1CCCCc1ccc(OCCCN2CCCCCC2)cc1`, the Ratio pKi was 10 in the series on CHO [6], 2.7 with CHO [8] and 10 in the series with CHO [9]. In addition, the Ki on Histamine H1 receptor [1] was 17.4 nM; on Histamine H3 receptor it was 0.562 nM; in series [4] it was 31.6 nM; in series [5], 39.8 nM. The IC50 in series [7] is 158 nM. Moreover, the Kb at Histamine H1 receptor [3] was 1 nM.

Take `COCCN1CCC[C@@H]1Cn1nc(Cc2ccc(Cl)cc2)c2ncccc2c1=O`: the Ki at Histamine H1 receptor [1] is 0.537 nM; in series [4] it was 158 nM; in [5], 39.8 nM. The molecule also yielded a logD in series [2] of 2.9.

Regarding `CN1CCC[C@@H]1Cn1nc(Cc2ccc(Cl)cc2)c2ccncc2c1=O`, the Ki on Histamine H1 receptor [1] was 0.692 nM; at Histamine H3 receptor it was 398 nM; in series [4] it was 20 nM. In addition, the logD in series [2] is 2.2. In addition, on Histamine H1 receptor [3], the Kb was 2.51 nM.

Turning to `COCCN1CCC[C@@H]1Cn1nc(Cc2ccc(Cl)cc2)c2cccnc2c1=O`, the Ki at Histamine H1 receptor [1] was 1 nM; on Histamine H3 receptor, 631 nM; in [4], 316 nM; in series [5], 316 nM. The molecule also yielded a logD in series [2] of 2.1. Besides, on Histamine H1 receptor [3], the Kb was 0.794 nM.

In turn, `O=c1c2ccccc2c(Cc2ccc(Cl)cc2)nn1C[C@H]1CCCN1CCCCc1ccc(OCCCN2CCCCCC2)cc1` [GSK-1004723] returned a logD in series [2] of 3.2.
